# Measurements taken from ChEMBL document CHEMBL4622976, “Development of pH/Glutathione-Responsive Theranostic Agents Activated by Glutathione S-Transferase π for Human Colon Cancer” (J Med Chem, 2020).
# The source made the active and inactive calls. The rule behind the calls is not given here.
# Columns and labels:
# [1] = Drug metabolism assessed as GSTpi (unknown origin) mediated compound fluorescence activation at 1 uM in presence of 1 mM Mg2+ by HPLC analysis; type: ADME; settings: human
# How it was run: (§1)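 Selectivity test: compound (1 µM) with catalytic GSTπ and each analyte in water with 1% (v/v) DMSO at pH 4.0, 37 °C for 0.5 h. Analytes were cations at 1 mM; amino acids, vitamin C, Na2S and GSH at 100 µM. Readout was fluorescence emission spectra (excitation 440 nm, recorded 450–650 nm).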
# [2] = Drug metabolism assessed as GSTpi (unknown origin) mediated compound fluorescence activation at 1 uM in presence of 100 uM histidine by HPLC analysis; type: ADME; settings: human; how it was run: as §1
# [3] = Drug metabolism assessed as GSTpi (unknown origin) mediated compound fluorescence activation at 1 uM in presence of 100 uM alanine by HPLC analysis; type: ADME; settings: human; how it was run: as §1
# [4] = Drug metabolism assessed as GSTpi (unknown origin) mediated compound fluorescence activation at 1 uM in presence of 100 uM serine by HPLC analysis; type: ADME; settings: human; how it was run: as §1
# [5] = Drug metabolism assessed as GSTpi (unknown origin) mediated compound fluorescence activation at 1 uM in presence of 100 uM glycine by HPLC analysis; type: ADME; settings: human; how it was run: as §1
# [6] = Drug metabolism assessed as GSTpi (unknown origin) mediated compound fluorescence activation at 1 uM in presence of 100 uM arginine by HPLC analysis; type: ADME; settings: human; how it was run: as §1
# [7] = Drug metabolism assessed as GSTpi (unknown origin) mediated compound fluorescence activation at 1 uM in presence of 50 uM […] by HPLC analysis; type: ADME; settings: human
# [8] = Drug metabolism assessed as GSTpi (unknown origin) mediated compound fluorescence activation at 1 uM in presence of 50 uM H2O2 by HPLC analysis; type: ADME; settings: human
# [9] = Drug uptake in human HT-29 cells at 1 uM measured within 10 mins by confocal fluorescence microscopy; type: ADME, cell-based; settings: ht-29, 10 min
# How it was run: (§2)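 Cells were seeded at 2×10^5 in glass-bottom dishes and allowed to attach. Medium was then replaced with DMEM containing 1 µM compound. Confocal images were taken every minute for 60 min with a 40× water objective, 405 nm laser and 480–530 nm filter. Intracellular fluorescence intensity was quantified.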
# [10] = Drug uptake in human CCD-841 cells at 1 uM measured within 10 mins by confocal fluorescence microscopy; type: ADME, cell-based; how it was run: as §2
# [11] = Drug localization in colon of intra-operative mouse xenografted with human HT-29/Luc cells at 40 mg/kg, iv measured after 2 hrs post dose by fluorescence imaging assay; type: ADME, organism-based; settings: in vivo
# How it was run: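 Orthotopic model: 1×10^6 HT29/Luc cells were injected into the upper colon of anaesthetised nude mice (5–6 weeks old). Tumours were confirmed by bioluminescence after two weeks. Dosing was 40 mg/kg iv, with whole-body bioluminescence and fluorescence imaging at 2 h under pentobarbital anaesthesia. Organs were then excised and imaged ex vivo (ex/em 430/490 nm).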
# [12] = tested on: HepG2; assay: Antiproliferative activity against human HepG2 cells by MTT assay; type: functional, cell-based
# How it was run: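 MTT assay. Cells were grown in DMEM/RPMI 1640 with 10% FBS, penicillin and streptomycin at 37 °C under 5% CO2. After a PBS wash, cells got 0.5 mg/mL MTT for 3 h at 37 °C. Formazan was dissolved in DMSO and absorbance read at 570 nm. Inhibition was expressed as a percentage and IC50 calculated. Means ± SD come from three separate experiments.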
# [13] = Toxicity in ICR mouse assessed as induction of abnormality in body weight level at 240 mg/kg, ip for 14 days; type: organism-based; settings: in vivo, 336 h
# How it was run: (§3)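 Female ICR mice (n = 10 per group) given a single intraperitoneal dose at 240.0, 300.0, 375.0, 468.8 or 585.9 mg/kg, or vehicle. Deaths recorded at 1 h, 4 h and daily through day 14. Body weight, drinking, eating and activity observed for abnormality; LD50 derived from mortality.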
# [14] = Toxicity in ICR mouse assessed as induction of abnormality in eating behavior at 240 mg/kg, ip for 14 days; type: organism-based; settings: in vivo, 336 h; how it was run: as §3
# [15] = Toxicity in ICR mouse assessed as induction of animal death at 240 to 375 mg/kg, ip measured after 3 days; type: organism-based; settings: in vivo, 72 h
# How it was run: (§4)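 Female ICR mice, randomised, n = 10 per group. Single intraperitoneal dose of 240.0, 300.0, 375.0, 468.8 or 585.9 mg/kg, or vehicle. Deaths recorded at 1 h, 4 h, days 1–4 and days 5–14. Body weight, drinking, eating and activity observed over 14 days. Survival percentage taken on day 14; LD50 derived from the dose–mortality data.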
# [16] = Toxicity in ICR mouse assessed as induction of animal death at 240 to 468.8 mg/kg, ip measured after 5 to 14 days; type: organism-based; settings: in vivo; how it was run: as §4
# [17] = Toxicity in ICR mouse assessed as induction of animal survival rate at 585.9 mg/kg, ip measured after 14 days; type: organism-based; settings: in vivo; how it was run: as §4
# [18] = Toxicity in ICR mouse assessed as induction of animal survival rate at 375 mg/kg, ip measured after 14 days; type: organism-based; settings: in vivo; how it was run: as §4
# [19] = tested on: HT-29; assay: Antitumor activity against human HT-29 cells xenografted in nude BALB/c mouse assessed as reduction in tumor volume at 20 mg/kg, ip dosed every day for 21 days; type: functional, organism-based
# [20] = tested on: HT-29; assay: Induction of apoptosis in human HT-29 cells at 2.5 uM incubated for 72 hrs by FITC-AnnexinV/PI staining based flow cytometry relative to control; type: functional
# How it was run: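 HT29 cells were cultured 12 h, then exposed to compound (0.4, 1.0, 2.5 µM) or vehicle for 72 h. Harvested cells were stained with Annexin V and PI, and apoptotic cell percentages measured by flow cytometry. Means ± SD come from three separate experiments.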
# [21] = tested on: HT-29; assay: Induction of apoptosis in human HT-29 cells assessed as increase in Bax protein level incubated for 72 hrs by Western blot analysis; type: functional, cell-based
# How it was run: (§5)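 HT29 cells (1.5×10^5/mL) were treated for 72 h and lysed. Lysate (0.05 mg/lane) was run on 12% SDS-PAGE and transferred to nitrocellulose. After blocking in 5% non-fat milk, blots were probed for Bax, Bcl-2, cleaved caspase-3, cleaved PARP, LC3, p62 and beclin-1. Levels were normalised to β-actin, and means ± SD taken from three independent assays.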
# [22] = tested on: HT-29; assay: Induction of apoptosis in human HT-29 cells assessed as reduction in Bcl2 protein level incubated for 72 hrs by Western blot analysis; type: functional, cell-based; how it was run: as §5
# [23] = tested on: HT-29; assay: Induction of autophagy in human HT-29 cells assessed as reduction in p62 protein level incubated for 72 hrs by Western blot analysis; type: functional, cell-based
# How it was run: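 HT29 cells (1.5×10^5/mL) exposed to compound or vehicle for 72 h, then lysed. Lysates (0.05 mg/lane) run on 12% SDS-PAGE, transferred to nitrocellulose, blocked with 5% non-fat milk and probed for LC3, p62, beclin-1 and β-actin. Bands quantified relative to β-actin, with LC3-II/LC3-I ratio also calculated; means ± SD from three independent assays.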
structure (smiles),measurement,setting,value
COc1cc(-c2nc(NC(=O)OCC3=CCCCC3=O)cc3c2[nH]c2ccccc23)cc(OC)c1OC,Drug metabolism,[1],Metabolite_Notdetected
same,Drug metabolism,[2],Metabolite_Notdetected
same,Drug metabolism,[3],Metabolite_Notdetected
same,Drug metabolism,[4],Metabolite_Notdetected
same,Drug metabolism,[5],Metabolite_Notdetected
same,Drug metabolism,[6],Metabolite_Notdetected
same,Drug metabolism,[7],Metabolite_Notdetected
same,Drug metabolism,[8],Metabolite_Notdetected
same,Drug uptake,[9],Active
same,Drug uptake,[10],Not Active
same,Drug uptake,[11],Active
same,IC50,[12],1570 nM
same,Activity,[13],Non-Toxic
same,Activity,[14],Non-Toxic
same,Activity,[15],Non-Toxic
same,Activity,[16],Non-Toxic
same,survival at 336 h,[17],10%
same,survival at 336 h,[18],80%
same,Activity,[19],Active
same,Activity,[20],52.3%
same,Activity,[21],Dose-dependent effect
same,Activity,[22],Dose-dependent effect
same,Activity,[23],Dose-dependent effect
